Reference: ChEMBL document CHEMBL3352331, “Anti-respiratory syncytial virus prenylated dihydroquinolone derivatives from the gorgonian-derived fungus Aspergillus sp. XS-20090B15” (J Nat Prod, 2014)

Columns and labels:
[1] = test system: Respiratory syncytial virus; experiment: Antiviral activity against Respiratory syncytial virus infected in human Hep2 cells assessed as inhibition of virus-induced cytopathic effect after 72 hrs by XTT assay; type: functional, organism-based; settings: HEp-2, 72 h
In short: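 RSV-induced cytopathic effect inhibition in Hep-2 (human laryngeal carcinoma) cells, run by an established CPE-inhibition procedure. Ribavirin served as the positive control. Values are the mean of three replicate determinations.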

[2] = Therapeutic index, ratio of TC50 for human Hep2 cells to IC50 for Respiratory syncytial virus; type: cell-based, HEp-2; settings: read-out: TI
[3] = Cytotoxicity against human Hep2 cells after 48 hrs; type: cell-based, HEp-2; settings: read-out: TC50

SMILES | IC50 [1] [µM] | selectivity ratio [2] | CC50 at 48 h [3] [µM]
CN[C@H](C(=O)O[C@@H]1CC[C@@](C)(/C=C/c2ccc3c(c2O)[C@@](O)(c2ccccc2)[C@H](OC)C(=O)N3)C[C@@H]1C)C(C)C | > 50 | – | –
CN[C@H](C(=O)O[C@@H]1CC[C@@](C)(/C=C/c2ccc3c(c2O)[C@@](O)(c2ccccc2)[C@H](OC)C(=O)N3)C[C@H]1C)C(C)C | 0.042 | 520 | 22
CO[C@@H]1C(=O)Nc2ccc(/C=C/[C@]3(C)CCC(=O)[C@H](C)C3)c(O)c2[C@@]1(O)c1ccccc1 | 6.6 | 4 | 27
CO[C@@H]1C(=O)Nc2ccc(/C=C/[C@]3(C)CCC(=O)[C@@H](C)C3)c(O)c2[C@@]1(O)c1ccccc1 [AFLAQUINOLONE A] | > 50 | – | –
NC(=O)c1ncn([C@@H]2O[C@H](CO)[C@@H](O)[C@H]2O)n1 [RIBAVIRIN] | 20 | > 150 | > 3000
